The source made the active and inactive calls. The rule behind the calls is not given here.
Columns and labels:
Oryctolagus cuniculus [1] = species: Oryctolagus cuniculus; assay: (§1) Agonist activity at muscarinic M1 receptor in New Zealand White rabbit vas deferens assessed as inhibition of electrically-stimulated muscle contraction; assay type: functional
Summary of the method: (§2)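 Prostatic portion of male-free-listed New Zealand white rabbit (3.0-3.5 kg, fasted 24 h) vas deferens in modified Krebs, 31 °C, 95% O2-5% CO2; 45 min stabilisation, field stimulation 2 Hz, 5 ms, 5 V; isometric recording. Cumulative concentration-response curves; pD2 by linear regression; intrinsic activity as fraction of McN-A-343 maximum; means ± SEM of four to six experiments.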

[2] = target: T1, Muscarinic acetylcholine receptor M2 (Homo sapiens, UniProt P08172); assay: Displacement of [3H]NMS from human muscarinic M2 receptor expressed in CHO cells by microplate scintillation counting; assay type: cell-based
T1 sequence (P08172 whole entry): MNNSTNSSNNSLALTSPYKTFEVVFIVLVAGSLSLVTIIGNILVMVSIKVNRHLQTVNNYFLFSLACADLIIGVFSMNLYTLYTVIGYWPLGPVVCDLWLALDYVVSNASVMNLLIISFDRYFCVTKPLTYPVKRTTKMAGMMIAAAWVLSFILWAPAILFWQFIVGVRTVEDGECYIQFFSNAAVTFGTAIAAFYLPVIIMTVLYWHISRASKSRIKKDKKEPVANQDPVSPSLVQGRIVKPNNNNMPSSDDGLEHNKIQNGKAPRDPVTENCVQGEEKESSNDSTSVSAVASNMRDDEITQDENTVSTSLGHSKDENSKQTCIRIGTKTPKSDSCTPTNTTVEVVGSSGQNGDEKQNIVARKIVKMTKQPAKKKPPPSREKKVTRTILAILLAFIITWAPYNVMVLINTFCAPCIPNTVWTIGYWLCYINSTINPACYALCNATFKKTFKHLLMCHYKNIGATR

[3] = target: Muscarinic acetylcholine receptor M3 (Cavia porcellus) (UniProt Q8VH26); assay: Intrinsic activity at muscarinic M3 receptor in guinea pig ileum assessed as inhibition of electrically-stimulated muscle contraction relative to bathanecol; assay type: tissue-based
Summary of the method: (§3)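 Male guinea pig (250-350 g, fasted 24 h) ileal segments 2-3 cm, 1.0 g tension, 37 °C, Krebs-Henseleit with carbogen; 45 min equilibration, isometric contractions. Cumulative agonist concentration-response curves; pD2 by linear regression; intrinsic activity relative to bethanechol maximum; means ± SEM of four to six experiments.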

[4] = Agonist activity at muscarinic M2 receptor in guinea pig atrium assessed as inhibition of electrically-stimulated muscle contraction; assay type: functional, Cavia porcellus, Cardiac atrium
Oryctolagus cuniculus [5] = species: Oryctolagus cuniculus; assay: Antagonist activity at muscarinic M1 receptor in New Zealand White rabbit vas deferens assessed as effect on muscle contraction up to 30 uM; assay type: functional, tissue-based
[6] = target: T2, Muscarinic acetylcholine receptor M4 (Homo sapiens, UniProt P08173); assay: Displacement of [3H]NMS from human muscarinic M4 receptor expressed in CHO cells by microplate scintillation counting; assay type: cell-based
T2 sequence (P08173 whole entry): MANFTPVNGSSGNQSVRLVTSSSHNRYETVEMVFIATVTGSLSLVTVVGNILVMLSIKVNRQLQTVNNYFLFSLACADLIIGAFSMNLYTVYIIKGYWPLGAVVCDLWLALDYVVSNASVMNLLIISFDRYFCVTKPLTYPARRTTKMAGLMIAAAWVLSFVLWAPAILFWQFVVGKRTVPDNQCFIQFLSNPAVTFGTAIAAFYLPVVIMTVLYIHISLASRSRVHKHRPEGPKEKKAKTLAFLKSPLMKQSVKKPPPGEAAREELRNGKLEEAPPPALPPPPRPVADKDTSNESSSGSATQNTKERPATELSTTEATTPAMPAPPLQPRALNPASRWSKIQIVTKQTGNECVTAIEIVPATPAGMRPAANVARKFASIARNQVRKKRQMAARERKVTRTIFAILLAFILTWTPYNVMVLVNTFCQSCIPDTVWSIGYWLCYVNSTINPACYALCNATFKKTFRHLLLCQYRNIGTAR

[7] = target: Muscarinic acetylcholine receptor M3 (Cavia porcellus) (UniProt Q8VH26); assay: Agonist activity at muscarinic M3 receptor in guinea pig ileum assessed as inhibition of electrically-stimulated muscle contraction; assay type: functional, tissue-based; summary of the method: as §3
[8] = target: T3, Muscarinic acetylcholine receptor M1 (Homo sapiens, UniProt P11229); assay: Displacement of [3H]NMS from human muscarinic M1 receptor expressed in CHO cells by microplate scintillation counting; assay type: cell-based
T3 sequence (P11229 whole entry): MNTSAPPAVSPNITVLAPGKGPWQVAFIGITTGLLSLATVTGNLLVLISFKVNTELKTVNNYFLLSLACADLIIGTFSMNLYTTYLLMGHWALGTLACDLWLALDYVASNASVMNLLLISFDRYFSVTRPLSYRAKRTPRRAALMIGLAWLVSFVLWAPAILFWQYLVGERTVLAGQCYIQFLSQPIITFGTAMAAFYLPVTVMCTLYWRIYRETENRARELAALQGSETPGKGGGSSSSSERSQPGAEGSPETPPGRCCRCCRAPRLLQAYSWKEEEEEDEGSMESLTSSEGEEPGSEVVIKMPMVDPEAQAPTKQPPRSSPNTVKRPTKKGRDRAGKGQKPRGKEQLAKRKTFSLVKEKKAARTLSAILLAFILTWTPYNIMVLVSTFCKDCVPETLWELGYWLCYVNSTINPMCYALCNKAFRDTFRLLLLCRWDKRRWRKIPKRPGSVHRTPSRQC

Cavia porcellus [9] = species: Cavia porcellus; assay: Antagonist activity at muscarinic M4 receptor in guinea pig lung assessed as effect on muscle contraction up to 10 uM; assay type: functional
Cavia porcellus [10] = species: Cavia porcellus; assay: Intrinsic activity at muscarinic M2 receptor in guinea pig atrium assessed as inhibition of electrically-stimulated muscle contraction relative to bathanecol; assay type: tissue-based; settings: Cardiac atrium
[11] = target: Muscarinic acetylcholine receptor M3 (Homo sapiens, UniProt P20309); assay: Displacement of [3H]NMS from human muscarinic M3 receptor expressed in CHO cells by microplate scintillation counting; assay type: cell-based
[12] = target: T4, Muscarinic acetylcholine receptor M5 (Homo sapiens, UniProt P08912); assay: Displacement of [3H]NMS from human muscarinic M5 receptor expressed in CHO cells by microplate scintillation counting; assay type: cell-based
T4 sequence (P08912 whole entry): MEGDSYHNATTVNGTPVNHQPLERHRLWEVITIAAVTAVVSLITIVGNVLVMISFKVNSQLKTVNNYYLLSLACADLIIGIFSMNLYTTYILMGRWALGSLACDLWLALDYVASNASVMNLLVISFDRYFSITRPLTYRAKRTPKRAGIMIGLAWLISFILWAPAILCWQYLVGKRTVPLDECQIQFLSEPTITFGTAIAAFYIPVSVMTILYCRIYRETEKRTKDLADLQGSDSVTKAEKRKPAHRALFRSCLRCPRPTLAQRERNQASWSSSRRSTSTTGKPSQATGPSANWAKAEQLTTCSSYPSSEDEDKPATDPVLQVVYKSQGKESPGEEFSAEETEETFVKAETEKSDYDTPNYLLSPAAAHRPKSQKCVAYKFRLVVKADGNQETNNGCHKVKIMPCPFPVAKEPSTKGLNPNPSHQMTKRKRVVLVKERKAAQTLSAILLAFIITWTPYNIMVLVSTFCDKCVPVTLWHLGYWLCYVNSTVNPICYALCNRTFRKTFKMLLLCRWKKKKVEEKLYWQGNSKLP

[13] = as §1; assay type: functional, Oryctolagus cuniculus; summary of the method: as §2
Cavia porcellus [14] = species: Cavia porcellus; assay: Intrinsic activity at muscarinic M4 receptor in guinea pig lung assessed as inhibition of electrically-stimulated muscle contraction relative to bathanecol
Summary of the method: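 Male guinea pig peripheral lung strips (15 × 2 × 2 mm) from lower lobe, 0.3 g resting tension, 37 °C, Krebs-Henseleit with carbogen; 45 min equilibration, isometric contractions. Cumulative agonist concentration-response curves; pD2 by linear regression; intrinsic activity relative to bethanechol maximum; means ± SEM of four to six experiments.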

Cavia porcellus [15] = species: Cavia porcellus; assay: Antagonist activity at muscarinic M2 receptor in guinea pig atrium assessed as effect on muscle contraction up to 10 uM; assay type: functional, tissue-based; settings: Cardiac atrium
[16] = Agonist activity at muscarinic M4 receptor in guinea pig lung assessed as inhibition of electrically-stimulated muscle contraction; assay type: functional, Cavia porcellus
Cavia porcellus [17] = species: Cavia porcellus; assay: Selectivity ratio of pD2 for guinea pig muscarinic M4 receptor to pD2 for guinea pig muscarinic M3 receptor
Cavia porcellus [18] = species: Cavia porcellus; assay: Selectivity ratio of pD2 for guinea pig muscarinic M3 receptor to pD2 for guinea pig muscarinic M2 receptor
Oryctolagus cuniculus [19] = species: Oryctolagus cuniculus; settings: New Zealand White, Vas deferens
Oryctolagus cuniculus [20] = species: Oryctolagus cuniculus; assay: Intrinsic activity at muscarinic M1 receptor in New Zealand White rabbit vas deferens assessed as inhibition of electrically-stimulated muscle contraction relative to McN-A-343; assay type: tissue-based; summary of the method: as §2
Cavia porcellus [21] = species: Cavia porcellus; settings: Cardiac atrium
[22] = target: Muscarinic acetylcholine receptor M3 (Cavia porcellus) (UniProt Q8VH26); settings: Ileum

Muscarinic acetylcholine receptor M3 (Cavia porcellus), sequence (Q8VH26 1-587): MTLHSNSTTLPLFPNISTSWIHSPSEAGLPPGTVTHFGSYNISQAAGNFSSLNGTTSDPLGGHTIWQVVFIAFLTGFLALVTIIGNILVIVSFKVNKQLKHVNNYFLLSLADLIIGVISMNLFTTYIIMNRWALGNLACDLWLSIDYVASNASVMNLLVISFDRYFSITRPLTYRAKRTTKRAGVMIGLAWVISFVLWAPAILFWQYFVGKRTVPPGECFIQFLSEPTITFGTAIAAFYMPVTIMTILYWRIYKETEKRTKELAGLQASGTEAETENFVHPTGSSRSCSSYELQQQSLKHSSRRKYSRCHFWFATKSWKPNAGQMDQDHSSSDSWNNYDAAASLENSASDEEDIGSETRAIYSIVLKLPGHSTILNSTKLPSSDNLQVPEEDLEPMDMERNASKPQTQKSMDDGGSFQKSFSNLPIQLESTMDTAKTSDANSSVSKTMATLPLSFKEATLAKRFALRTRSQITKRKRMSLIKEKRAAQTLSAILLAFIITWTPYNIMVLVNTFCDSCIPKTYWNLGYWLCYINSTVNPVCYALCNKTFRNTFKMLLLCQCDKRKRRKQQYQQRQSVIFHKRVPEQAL
Muscarinic acetylcholine receptor M3, sequence (P20309 whole entry): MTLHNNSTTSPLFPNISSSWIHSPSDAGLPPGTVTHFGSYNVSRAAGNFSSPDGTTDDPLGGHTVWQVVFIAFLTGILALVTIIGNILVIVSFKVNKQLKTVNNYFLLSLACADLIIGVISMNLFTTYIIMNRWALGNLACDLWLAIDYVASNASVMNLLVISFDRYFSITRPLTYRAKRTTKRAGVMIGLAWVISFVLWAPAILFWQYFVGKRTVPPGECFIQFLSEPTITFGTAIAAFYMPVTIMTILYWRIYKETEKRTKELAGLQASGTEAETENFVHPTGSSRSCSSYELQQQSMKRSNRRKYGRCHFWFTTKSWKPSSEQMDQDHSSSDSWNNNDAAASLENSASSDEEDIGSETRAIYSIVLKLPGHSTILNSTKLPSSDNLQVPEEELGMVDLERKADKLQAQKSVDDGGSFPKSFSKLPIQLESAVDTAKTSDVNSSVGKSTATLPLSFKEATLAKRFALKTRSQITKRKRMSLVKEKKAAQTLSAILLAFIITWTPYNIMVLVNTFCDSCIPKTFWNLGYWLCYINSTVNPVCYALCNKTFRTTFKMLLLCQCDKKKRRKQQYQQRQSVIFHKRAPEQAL

Row | SMILES | pD2 (Oryctolagus cuniculus [1]) | Ki [2] [µM] | Intrinsic activity [3] | pD2 [4] | pKb (Oryctolagus cuniculus [5]) | Ki [6] [µM] | pD2 [7] | Ki [8] [µM] | pKb (Cavia porcellus [9]) | Intrinsic activity (Cavia porcellus [10]) | Ki [11] [µM] | Ki [12] [µM] | Intrinsic activity (Cavia porcellus [14]) | pD2 [16] | further results
1 | CC1(C)OC[C@@H](C[N+](C)(C)C)OC1(C)C.[I-] | inactive | 46.8 | 0.93 | 5.12 | inactive | 53.7 | 5.09 | > 100 | inactive | 0.71 | 40.7 | 66.1 |  |  | 
2 | C[N+](C)(C)CC#CCOC(=O)Nc1cccc(Cl)c1.[Cl-] |  |  |  |  |  |  |  |  |  |  |  |  |  |  | pD2 [13]: 6.4
3 | CC1(C)CO[C@H](C[N+](C)(C)C)CO1.[I-] | inactive | 95.5 | 0.68 |  | inactive | > 100 | 4.91 | > 100 |  |  | 77.6 | > 100 | 0.22 | 4.85 | pKb (Cavia porcellus [15]): inactive
4 | C[C@@H]1OC[C@@H](C[N+](C)(C)C)O[C@H]1C.[I-] (relative stereo) | inactive | 13.8 | 0.88 | 4.93 | inactive | 30.9 | 6.95 | 24.5 |  | 0.8 | 11 | 15.5 | 0.35 | 5.08 | Selectivity ratio (Cavia porcellus [17]): 74; Selectivity ratio (Cavia porcellus [18]): 105
5 | C[C@@H]1CO[C@H](C[N+](C)(C)C)CO1.[I-] (relative stereo) | inactive | 11.2 | 1 |  |  | 93.3 |  | > 100 |  | 1 | 66.1 | 93.3 | 0.55 |  | pKb (Oryctolagus cuniculus [19]): inactive
6 | C[C@@H]1OC[C@@H](C[N+](C)(C)C)OC1(C)C.[I-] (relative stereo) |  | 33.9 | 0.66 | 4.99 |  | 30.2 | 5.7 | 38 | inactive | 0.46 | 10.5 | 16.6 |  |  | 
7 | C[C@@H]1OC[C@@H](C[N+](C)(C)C)O[C@@H]1C.[I-] (relative stereo) | inactive | 89.1 | 0.85 | 5.04 | inactive | > 100 | 4.91 | > 100 | inactive | 0.27 | > 100 | > 100 |  |  | 
8 | C[C@H]1COC[C@@H](C[N+](C)(C)C)O1.[I-] (relative stereo) |  | 1.58 |  |  |  | 11.5 | 7.34 |  |  | 1 |  | 7.76 |  |  | pD2 [13]: 5.65; Intrinsic activity (Oryctolagus cuniculus [20]): 1
9 | C[C@H]1CO[C@H](C[N+](C)(C)C)CO1.[I-] (relative stereo) | inactive | 17.4 | 1 |  |  | > 100 |  | > 100 |  | 0.95 | 44.7 | 63.1 | 0.57 | 5.08 | pKb (Oryctolagus cuniculus [19]): inactive
10 | C[C@H]1O[C@H](C[N+](C)(C)C)COC1(C)C (relative stereo) | inactive | 72.4 |  |  | inactive | 87.1 | inactive | 95.5 | inactive |  | 46.8 | 83.2 |  |  | pKb (Cavia porcellus [21]): inactive; pKb [22]: inactive; pKb (Cavia porcellus [15]): inactive
11 | C[C@@H]1O[C@H](C[N+](C)(C)C)CO[C@@H]1C.[I-] (relative stereo) |  | 20 | 1 | 5.18 |  | > 100 | 5.27 | > 100 |  | 0.91 | > 100 | 97.7 | 0.5 | 5 | 
12 | C[C@H]1OC[C@@H](C[N+](C)(C)C)O[C@@H]1C.[I-] (relative stereo) |  | 16.6 | 1.18 | 5.01 |  | > 100 | 6.7 | > 100 |  | 0.89 | > 100 | > 100 | 0.65 | 4.59 | Selectivity ratio (Cavia porcellus [17]): 141; Selectivity ratio (Cavia porcellus [18]): 49
13 | C[C@@H]1COC[C@@H](C[N+](C)(C)C)O1.[I-] |  | 4.9 |  |  |  | 87.1 | 6.02 |  |  | 1 |  | 67.6 | 1 |  | pD2 [13]: 5.08; Intrinsic activity (Oryctolagus cuniculus [20]): 1

Source: ChEMBL document CHEMBL1153096, “Properly substituted 1,4-dioxane nucleus favours the selective M3 muscarinic receptor activation” (Bioorg Med Chem, 2009)
